Source: PubChem BioAssay (Broad Institute)
Shown is part of a subset that was picked to be rich in hits.
IDH1 mut inh = blocks human IDH1 R132H reductase activity; AID 624101; diaphorase/resazurin fluorescence, 60 min; inhibition, % at 10 µM; actives 0.18% (n = 70,000); O75874; in the data active = inhibition above about 34%; inconclusive = no clear call, values can overlap the other calls; inactive = below about 11%;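 note: 0% = DMSO and 100% = no enzyme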
Target sequence (O75874 whole entry R132H): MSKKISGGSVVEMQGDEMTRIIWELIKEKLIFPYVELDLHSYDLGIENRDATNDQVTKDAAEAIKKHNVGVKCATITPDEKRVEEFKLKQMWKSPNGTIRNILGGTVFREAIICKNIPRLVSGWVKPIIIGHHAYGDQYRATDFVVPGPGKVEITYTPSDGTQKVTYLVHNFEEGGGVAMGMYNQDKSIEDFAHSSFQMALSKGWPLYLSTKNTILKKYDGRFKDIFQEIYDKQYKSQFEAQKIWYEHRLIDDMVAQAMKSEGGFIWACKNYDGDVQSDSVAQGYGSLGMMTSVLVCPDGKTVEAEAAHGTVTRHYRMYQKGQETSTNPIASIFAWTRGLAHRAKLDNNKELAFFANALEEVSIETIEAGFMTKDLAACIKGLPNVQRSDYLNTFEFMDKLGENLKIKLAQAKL
GASC1 inh = KDM4C (human) demethylase inhibition; Q9H3R0; actives 0.15% (n = 96,000); AID 720574; inhibition, % at 12.5 µM; GST-KDM4C 2-372, H3K9me3 peptide, LANCE TR-FRET;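 active = mean replicate inhibition above about 25%, with at least 55% of replicates also reaching it, limit read from the data, passing the limit was not always enough; inconclusive = only one of those two conditions met; inactive = neither condition met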
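reagent = H3K9me3 peptide substrate, Fe(II), 2-oxoglutarate | system = GST-tagged GASC-1 (JMJD2C) catalytic fragment, aa 2-372 | amount = enzyme final amount 10 nM | read-out = Fall in 671/618 emission ratio as inhibition | medium = HEPES buffer, pH 7.5, plus ascorbate | schedule = 30 min reaction, 60 min detection, RT | measured by = LANCE TR-FRET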
T cruzi growth-1 = blocks T. cruzi growth in NIH3T3 culture. T. cruzi beta-gal in NIH3T3, GalScreen luminescence, 90 h. inhibition, % at 8.34 µM. actives 5.9% (n = 77,000);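 active = mean inhibition above about 93%, with at least 55% of replicates each passing it, limit read from the data, passing the limit was not always enough; inconclusive = only one of those two conditions holds; inactive = neither condition holds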
T cruzi growth-2 = blocks T. cruzi growth in NIH3T3 host cells; shares compounds with T cruzi growth-1; T. cruzi beta-gal in NIH3T3, GalScreen luminescence, 90 h; inhibition, % at 8.35 µM; actives 72% (n = 5,600);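 active = mean replicate inhibition above about 95% and at least 55% of replicates individually reaching it, limit read from the data; inconclusive = only one of the two criteria is met; inactive = neither criterion is met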
T cruzi growth-3 = Trypanosoma cruzi proliferation inhibition. T. cruzi beta-gal in NIH3T3, GalScreen luminescence, 90 h. AID 651740. shares compounds with T cruzi growth-1. inhibition, % at 2.09 µM. actives 21% (n = 5,600);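 active = mean inhibition above about 95%, with at least 55% of replicates also reaching it, limit read from the data; inconclusive = meets just one of the two conditions; inactive = meets neither condition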;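 note: plate controls were neutral control median for no effect and positive control median for full effect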
3T3 cytotox = cytotoxicity in mouse NIH/3T3 fibroblasts; actives 14% (n = 5,600); cytotoxicity (signal decrease), % at 8.35 µM; NIH/3T3 viability, CellTiter-Glo ATP luminescence, 90 h; AID 651742; shares compounds with T cruzi growth-1;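 active = mean signal decrease across replicates above about 35% based on untreated-well scatter, with enough replicates individually passing, limit read from the data; inconclusive = no rule stated though some were filed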;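 note: 0% = median of neutral control wells and 100% = median of positive control wells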
3T3 cytotox 2 = cytotoxicity in mouse NIH/3T3 fibroblasts. shares compounds with T cruzi growth-1. NIH/3T3 viability, CellTiter-Glo ATP luminescence, 90 h. inhibition, % at 24.9 µM. actives 56% (n = 5,600). AID 651744;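 active = mean loss of cell viability signal at or above a set limit, and enough replicates individually reaching it; inconclusive = meets only the mean limit or only the replicate share; inactive = meets neither condition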;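 note: 0% = median of neutral control wells and 100% = median of positive control wells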
The depositor's hits bear a star; ? = inconclusive; / = no result shown.

SMILES	IDH1 mut inh	GASC1 inh	T cruzi growth-1	T cruzi growth-2	T cruzi growth-3	3T3 cytotox	3T3 cytotox 2
CC(=O)c1ccc(NC(=O)CSc2nnc(C34CC5CC(CC(C5)C3)C4)n2C)cc1	0	/	/	/	/	/	/
C[C@H](CO)N1C[C@H](C)[C@H](CN(C)C(=O)Nc2ccc3c(c2)OCO3)Oc2ncc(-c3cc4ccccc4o3)cc2C1=O	-3	0	/	/	/	/	/
CO[C@H]1CN(C)C(=O)c2ccc(NS(C)(=O)=O)cc2OC[C@H](C)N(Cc2ccccn2)C[C@@H]1C	/	3	/	/	/	/	/
Cc1ccc(C)c(NC(=O)CSc2n[nH]c(-c3ccccc3)n2)c1	-1	/	/	/	/	/	/
COc1cccc(S(=O)(=O)N(C)C[C@H]2Oc3cc(C#CCN(C)C)ccc3S(=O)(=O)N([C@@H](C)CO)C[C@@H]2C)c1	0	3	108*	114*	67	-2	5
CCC(c1nc2ccccc2c(=O)n1-c1ccccn1)N1C(=O)c2ccccc2C1=O (stereo unspecified)	0	/	/	/	/	/	/
C[C@@H]1CN([C@H](C)CO)C(=O)c2cc(NC(=O)Nc3cccc4ccccc34)ccc2O[C@@H](C)CCCCO[C@H]1CN(C)Cc1ccc(C(F)(F)F)cc1	4	-1	123	/	/	/	/
Cc1ccn2cc(-c3cccc(NS(=O)(=O)c4cccc([N+](=O)[O-])c4)c3)nc2c1	0	/	/	/	/	/	/
Cc1ccc(C)c(NC(=O)CSc2nnnn2-c2ccc(C(=O)O)cc2)c1	0	/	/	/	/	/	/
CCS(=O)(=O)N1CCCCN2[C@H](CO)[C@@H](c3ccc(-c4ccc(C#N)cc4)cc3)[C@@H]2C1	/	-4	19	/	/	/	/
CC1CCC23CCC(O[C@@H]4O[C@H](CO)[C@@H](O)[C@H](O)[C@H]4O)C12C(C=O)=CC3(C)C (stereo partly specified)	0	/	/	/	/	/	/
CNC(=S)NCc1sc2ccccc2c1C	0	/	/	/	/	/	/
CN(C)CC(=O)N1CCCCN2[C@H](C1)[C@H](c1ccc(-c3cccnc3)cc1)[C@@H]2CO	/	0	108*	97*	2	2	0
O=C(C[C@@H]1C[C@H]2c3cc(NS(=O)(=O)c4ccccc4)ccc3O[C@H]2[C@@H](CO)O1)N1CCCCC1	0	-3	101*	70	-9	-2	16
COc1ccccc1NC(=O)Nc1ccc2c(c1)C(=O)N(C)C[C@@H](OC)[C@H](C)CN(Cc1ccccc1Cl)[C@H](C)CO2	0	1	109*	108*	113*	10	8
COC(=O)c1ccccc1NC(=O)CN(C)S(=O)(=O)c1ccccc1	0	/	/	/	/	/	/
OC[C@@H]1Nc2ccc(C#Cc3ccc(F)cc3)cc2[C@H]2[C@@H]1CCN2Cc1nccs1	/	2	104*	98*	105*	37*	105*
Cc1ccc(S(=O)(=O)Nc2ccc3c(c2)C(=O)N([C@@H](C)CO)C[C@H](C)[C@H](CN(C)C(=O)Nc2ccc(F)cc2)OCCCC[C@@H](C)O3)cc1	/	1	86	/	/	/	/
C/C=C/c1ccc([C@@H]2[C@@H](C#N)N(c3ncc(CC)s3)[C@@H]2CO)cc1	/	2	?	101*	107*	19	38*
Cc1cc2ncc(-c3ccn(S(=O)(=O)c4ccc(Cl)cc4)c3)nc2cc1C	0	/	/	/	/	/	/
Cc1ccc(S(=O)(=O)N(C)C[C@@H]2Oc3ncc(-c4cccc(C(F)(F)F)c4)cc3C(=O)N([C@H](C)CO)C[C@@H]2C)cc1	1	-3	126*	106*	63	48*	43*
CO[C@H](CN(C)Cc1ccc(-c2ccccn2)cc1)[C@@H](C)CN(C(=O)Nc1ccc(F)cc1)[C@H](C)CO	0	-1	90	/	/	/	/
CCCNC(=O)C[C@H]1C[C@@H]2c3cc(NC(=O)Nc4ccc(OC)cc4)ccc3O[C@@H]2[C@H](CO)O1	-1	-3	34	/	/	/	/
N#CCN(CC#N)C(=O)C(Sc1ccccc1)c1ccccc1 (stereo unspecified)	0	/	/	/	/	/	/
Cc1ccc(N(C(C)C(N)=O)S(C)(=O)=O)cc1C (stereo unspecified)	1	/	/	/	/	/	/
SMILES	IDH1 mut inh	GASC1 inh	T cruzi growth-1	T cruzi growth-2	T cruzi growth-3	3T3 cytotox	3T3 cytotox 2
C/C=C/c1cnc2c(c1)C(=O)N([C@@H](C)CO)C[C@H](C)[C@@H](CN(C)Cc1ccccc1F)O2	0	-1	/	/	/	/	/
C=C(C)C(O)C(O)c1c(OC)ccc2ccc(=O)oc12 (stereo unspecified)	0	/	/	/	/	/	/
C[C@@H]1CCCCO[C@@H](CN(C)C(=O)Nc2cccc3ccccc23)[C@@H](C)CN([C@H](C)CO)C(=O)c2cc(NS(=O)(=O)c3ccc(Cl)cc3)ccc2O1	4	-2	32	/	/	/	/
N#C[C@H]1N[C@@H](CO)[C@H]1c1ccc(C#Cc2ccccc2F)cc1	/	0	100*	103*	109*	-14	8
CC(C)NC(=O)Nc1cccc2c1O[C@H](CN(C)Cc1ccc(Oc3ccccc3)cc1)[C@H](C)CN([C@@H](C)CO)C2=O	-1	-1	54	/	/	/	/
O=C(C[C@H]1CC[C@@H](NS(=O)(=O)c2ccc(F)cc2)[C@H](CO)O1)NC1CCC1	0	6	119*	47	28	8	15
COC(=O)C(C(C)c1c[nH]c2ccccc12)[N+](=O)[O-] (stereo unspecified)	2	/	/	/	/	/	/
Cc1ccc(-n2nnnc2SCC(=O)Nc2ccc(N3CCOCC3)c(Cl)c2)cc1C	-1	/	/	/	/	/	/
CO[C@@H]1CN(C)C(=O)c2cc(NS(=O)(=O)c3cccc(F)c3)ccc2OC[C@@H](C)N(Cc2cc(F)ccc2F)C[C@@H]1C	0	2	100*	115*	43	2	93*
COc1ccc(S(=O)(=O)Nc2ccc3c(c2)C(=O)N([C@@H](C)CO)C[C@@H](C)[C@H](CN(C)Cc2ccc4c(c2)OCO4)OCCCC[C@H](C)O3)cc1	0	0	100*	109*	-2	11	65*
